Measured values as given in ChEMBL document CHEMBL4229344 (Eur J Med Chem, 2018).

What was measured:
[1] = tested on: Tyrosine-protein kinase ABL1 (Homo sapiens), P00519 [F317I]; experiment: Binding affinity to human non-phosphorylated ABL1 F317I mutant (S229 to K512 residues) expressed in mammalian expression system assessed as residual binding level at 1 uM by Kinomescan method relative to control
Outline: (§1)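 Kinome-wide single-concentration binding screen (KINOMEscan) at 1 μM against a panel of 468 purified kinases and mutants. Read-out is relative binding of each kinase compared with control. Selectivity across the panel was summarised as an S(10) score.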

[2] = target: Tyrosine-protein kinase ABL2 (Homo sapiens) (UniProt P42684); experiment: Binding affinity to wild-type human ABL2 (A248 to G542 residues) expressed in bacterial expression system assessed as residual binding level at 1 uM by Kinomescan method relative to control
Outline: (§2)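 KINOMEscan competition binding against 468 purified kinases/mutants, test compound at 1 µM; residual binding relative to control.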

[3] = target: Mitogen-activated protein kinase kinase kinase 5 (Homo sapiens) (UniProt Q99683); experiment: Binding affinity to wild-type human partial length ASK1 (E648 to S964 residues) expressed in bacterial expression system assessed as residual binding level at 1 uM by Kinomescan method relative to control
Outline: (§3)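 Single-concentration KINOMEscan (DiscoverX) binding screen at 1 μM against a panel of 468 purified kinases and mutants. The read-out is binding relative to control.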

[4] = target: Cyclin-dependent kinase 13 (Homo sapiens) (UniProt Q14004); experiment: Binding affinity to wild-type human partial length CDC2L5 (H675 to S1054 residues) expressed in mammalian expression system assessed as residual binding level at 1 uM by Kinomescan method relative to control
[5] = target: Death-associated protein kinase 2 (Homo sapiens) (UniProt Q9UIK4); experiment: Binding affinity to wild-type human full length DAPK2 (M1 to S370 residues) expressed in bacterial expression system assessed as residual binding level at 1 uM by Kinomescan method relative to control; outline: as §2
[6] = tested on: Epidermal growth factor receptor (Homo sapiens), P00533 [UNDEFINED MUTATION]; experiment: Binding affinity to human partial length EGFR L747-E749del/A750P mutant expressed in bacterial expression system assessed as residual binding level at 1 uM by Kinomescan method relative to control; outline: as §1
[7] = target: Ephrin type-A receptor 6 (Homo sapiens) (UniProt Q9UF33); experiment: Binding affinity to wild-type human partial length EPHA6 (Y700 to E1046 residues) expressed in bacterial expression system assessed as residual binding level at 1 uM by Kinomescan method relative to control
Outline: (§4)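 Kinome-wide competition binding screen against a panel of 468 purified kinases/mutants, with the test compound at a single concentration of 1 μM. Read-out is the relative binding activity of each kinase in the presence of compound.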

[8] = target: Ephrin type-B receptor 3 (Homo sapiens) (UniProt P54753); experiment: Binding affinity to wild-type human partial length EPHB3 (Q599 to T928 residues) expressed in bacterial expression system assessed as residual binding level at 1 uM by Kinomescan method relative to control; outline: as §4
[9] = tested on: Receptor-type tyrosine-protein kinase FLT3 (Homo sapiens), P36888 [UNDEFINED MUTATION]; experiment: Binding affinity to human partial length FLT3 ITD mutant expressed in bacterial expression system assessed as residual binding level at 1 uM by Kinomescan method relative to control; outline: as §1
[10] = target: Serine/threonine-protein kinase OSR1 (Homo sapiens) (UniProt O95747); experiment: Binding affinity to wild-type human full length OSR1 (M1 to S527 residues) expressed in mammalian expression system assessed as residual binding level at 1 uM by Kinomescan method relative to control; outline: as §3
[11] = target: Phosphatidylinositol 4,5-bisphosphate 3-kinase catalytic subunit delta isoform (Homo sapiens) (UniProt O00329); experiment: Binding affinity to wild-type human partial length PIK3CD (R108 to Q1044 residues) expressed in mammalian expression system assessed as residual binding level at 1 uM by Kinomescan method relative to control
[12] = target: Serine/threonine-protein kinase pim-1 (Homo sapiens) (UniProt P11309); experiment: Binding affinity to wild-type human partial length PIM1 (A15 to K313 residues) expressed in bacterial expression system assessed as residual binding level at 1 uM by Kinomescan method relative to control
[13] = target: Serine/threonine-protein kinase pim-2 (Homo sapiens) (UniProt Q9P1W9); experiment: Binding affinity to wild-type human partial length PIM2 (M1 to E291 residues) expressed in bacterial expression system assessed as residual binding level at 1 uM by Kinomescan method relative to control
[14] = target: Phosphatidylinositol 4-phosphate 5-kinase type-1 alpha (Homo sapiens) (UniProt Q99755); experiment: Binding affinity to wild-type human full length PIP5K1A (M1 to H562 residues) expressed in bacterial expression system assessed as residual binding level at 1 uM by Kinomescan method relative to control; outline: as §3
[15] = target: Phosphatidylinositol 5-phosphate 4-kinase type-2 gamma (Homo sapiens) (UniProt Q8TBX8); experiment: Binding affinity to wild-type human partial length PIP5K2C (M1 to A421 residues) expressed in mammalian expression system assessed as residual binding level at 1 uM by Kinomescan method relative to control
Outline: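 KINOMEscan competition binding against a panel of 468 purified kinases/mutants, compound tested at 1 μM; readout is relative binding activity versus control.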

[16] = target: cGMP-dependent protein kinase 1 (Homo sapiens) (UniProt Q13976); experiment: Binding affinity to wild-type human partial length PRKG1 (L339 to F686 residues) expressed in bacterial expression system assessed as residual binding level at 1 uM by Kinomescan method relative to control
[17] = tested on: Proto-oncogene tyrosine-protein kinase receptor Ret (Homo sapiens), P07949 [V804L]; experiment: Binding affinity to human partial length RET V804L mutant (E713 to D1014 residues) expressed in bacterial expression system assessed as residual binding level at 1 uM by Kinomescan method relative to control; outline: as §1
[18] = target: Serine/threonine-protein kinase 36 (Homo sapiens) (UniProt Q9NRP7); experiment: Binding affinity to wild-type human partial length STK36 (M1 to T271 residues) expressed in bacterial expression system assessed as residual binding level at 1 uM by Kinomescan method relative to control
[19] = target: Dual specificity protein kinase TTK (Homo sapiens) (UniProt P33981); experiment: Binding affinity to wild-type human partial length TTK (N505 to V798 residues) expressed in bacterial expression system assessed as residual binding level at 1 uM by Kinomescan method relative to control
[20] = target: Mast/stem cell growth factor receptor Kit (Homo sapiens, UniProt P10721); experiment: Inhibition of c-KIT (unknown origin) using poly(4:1 Glu,Tyr) peptide as substrate preincubated for 1 hr followed by addition of ATP and measured after 30 mins by ADP-Glo bioluminescence assay
[21] = Tmax in Sprague-Dawley rat at 10 mg/kg, po; assay type: ADME, organism-based; conditions: in vivo
Outline: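 Male Sprague-Dawley rats, 6–8 weeks old and fasted overnight, dosed IV at 1 mg/kg or PO at 10 mg/kg. Formulation was 5% DMSO/40% PEG400/55% saline (1 mg/mL). Jugular blood collected on heparin from 1 min to 8 h (IV) or 5 min to 24 h (PO). Plasma separated by centrifugation at 2–8 °C and stored at −80 °C.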

Cc1ccc(NC(=O)c2ccc(CN(CCN(C)C)C(=O)c3cccnc3)cc2)cc1Nc1nccc(-c2cccnc2)n1
Activity [1]: 94%
Activity [2]: 69%
Activity [3]: 100%
Activity [4]: 100%
Activity [5]: 94%
Activity [6]: 77%
Activity [7]: 92%
Activity [8]: 94%
Activity [9]: 81%
Activity [10]: 100%
Activity [11]: 100%
Activity [12]: 98%
Activity [13]: 93%
Activity [14]: 100%
Activity [15]: 37%
Activity [16]: 85%
Activity [17]: 97%
Activity [18]: 97%
Activity [19]: 81%
IC50 [20]: > 10 µM
Tmax [21]: 1.5 h
